# Values joined by “and” are separate entries in the source; they are usually repeats but may differ in a detail not shown here. Identical values can stand only once.
# Tested on: Fibroblast
# Test: Multiplex assay against human fibroblast
# Format: toxicity, cell-based
# Settings: number of replicates 2
# Summary of the method: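 At seeding, live cells were stained with Hoechst33342, BioTracker Green Microtubule Cytoskeleton Dye, MitoTracker Red and Annexin V Alexa Fluor 680. After compound addition they were imaged on a CQ1 microscope at 37°C and 5% CO2, and CellPathfinder machine-learning gating sorted them into Hoechst high-intensity objects or normal cells, with normal cells further split into healthy, pyknosed or fragmented nuclei and pyknosed cells into mitotic or apoptotic. Tubulin, mitochondrial-mass and membrane-permeability phenotypes are given as per cents of cells with healthy nuclei.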
# [1] = 12 h, 1 µM, compound concentration 1 uM
# [2] = 12 h, 10 µM, compound concentration 10 uM
# [3] = 24 h, 1 µM, compound concentration 1 uM
# [4] = 24 h, 10 µM, compound concentration 10 uM
# [5] = 48 h, 1 µM, compound concentration 1 uM
# [6] = 48 h, 10 µM, compound concentration 10 uM
smiles,measurement,setting,value
Cn1cc(-c2ccc(-c3cncc(Cl)c3N3CCC4(CCNC4=O)CC3)cc2)cn1,Population Apoptotic (%),[1],34% and 44%
same,Population Fragmented Nuclei (%),[1],3% and 11%
same,Population Healthy Nuclei (%),[1],66% and 70%
same,Population Hoechst High Intensity Objects (%),[1],0%
same,Population Membrane Permeable-Phenotype (%),[1],9% and 5%
same,Population Mitochondria Different-Phenotype (%),[1],0% and 2%
same,Population Mitotic Cells (%),[1],66% and 55%
same,Population Normal (%),[1],100%
same,Population Pyknosed Nuclei (%),[1],30% and 18%
same,Population Tubulin-Different-Phenotype (%),[1],22% and 16%
same,Total Cell Count,[1],162 and 230
same,Population Apoptotic (%),[2],25% and 39%
same,Population Fragmented Nuclei (%),[2],14% and 11%
same,Population Healthy Nuclei (%),[2],67% and 71%
same,Population Hoechst High Intensity Objects (%),[2],0%
same,Population Membrane Permeable-Phenotype (%),[2],18% and 13%
same,Population Mitochondria Different-Phenotype (%),[2],3% and 4%
same,Population Mitotic Cells (%),[2],74% and 60%
same,Population Normal (%),[2],100%
same,Population Pyknosed Nuclei (%),[2],17% and 16%
same,Population Tubulin-Different-Phenotype (%),[2],84% and 65%
same,Total Cell Count,[2],196 and 203
same,Population Apoptotic (%),[3],45% and 50%
same,Population Fragmented Nuclei (%),[3],7% and 13%
same,Population Healthy Nuclei (%),[3],38% and 57%
same,Population Hoechst High Intensity Objects (%),[3],0%
same,Population Membrane Permeable-Phenotype (%),[3],21% and 8%
same,Population Mitochondria Different-Phenotype (%),[3],3% and 2%
same,Population Mitotic Cells (%),[3],54% and 49%
same,Population Normal (%),[3],99%
same,Population Pyknosed Nuclei (%),[3],53% and 28%
same,Population Tubulin-Different-Phenotype (%),[3],41% and 21%
same,Total Cell Count,[3],157 and 229
same,Population Apoptotic (%),[4],44% and 56%
same,Population Fragmented Nuclei (%),[4],24% and 22%
same,Population Healthy Nuclei (%),[4],62% and 64%
same,Population Hoechst High Intensity Objects (%),[4],0%
same,Population Membrane Permeable-Phenotype (%),[4],15% and 7%
same,Population Mitochondria Different-Phenotype (%),[4],8% and 7%
same,Population Mitotic Cells (%),[4],55% and 43%
same,Population Normal (%),[4],99% and 100%
same,Population Pyknosed Nuclei (%),[4],13% and 12%
same,Population Tubulin-Different-Phenotype (%),[4],82% and 73%
same,Total Cell Count,[4],204 and 232
same,Population Apoptotic (%),[5],69% and 58%
same,Population Fragmented Nuclei (%),[5],8% and 20%
same,Population Healthy Nuclei (%),[5],50% and 57%
same,Population Hoechst High Intensity Objects (%),[5],0% and 1%
same,Population Mitochondria Different-Phenotype (%),[5],1% and 2%
same,Population Mitotic Cells (%),[5],30% and 41%
same,Population Normal (%),[5],99% and 98%
same,Population Pyknosed Nuclei (%),[5],40% and 22%
same,Population Tubulin-Different-Phenotype (%),[5],47% and 22%
same,Total Cell Count,[5],154 and 211
same,Population Apoptotic (%),[6],66% and 69%
same,Population Fragmented Nuclei (%),[6],19% and 22%
same,Population Healthy Nuclei (%),[6],67% and 66%
same,Population Hoechst High Intensity Objects (%),[6],0%
same,Population Membrane Permeable-Phenotype (%),[6],9% and 2%
same,Population Mitochondria Different-Phenotype (%),[6],11%
same,Population Mitotic Cells (%),[6],33% and 30%
same,Population Normal (%),[6],99%
same,Population Pyknosed Nuclei (%),[6],12% and 10%
same,Population Tubulin-Different-Phenotype (%),[6],66% and 68%
same,Total Cell Count,[6],210 and 211
CNc1ncc2cc(-c3ccc(-c4cccc(C)n4)cc3Cl)c(=O)n(C[C@H]3OC[C@H](N)CO3)c2n1,Population Apoptotic (%),[1],43% and 42%
same,Population Fragmented Nuclei (%),[1],9% and 17%
same,Population Healthy Nuclei (%),[1],51% and 52%
same,Population Hoechst High Intensity Objects (%),[1],0%
same,Population Membrane Permeable-Phenotype (%),[1],10%
same,Population Mitochondria Different-Phenotype (%),[1],0%
same,Population Mitotic Cells (%),[1],56% and 57%
same,Population Normal (%),[1],100%
same,Population Pyknosed Nuclei (%),[1],39% and 30%
same,Population Tubulin-Different-Phenotype (%),[1],21% and 18%
same,Total Cell Count,[1],176 and 246
same,Population Apoptotic (%),[2],44% and 35%
same,Population Fragmented Nuclei (%),[2],22% and 26%
same,Population Healthy Nuclei (%),[2],26% and 28%
same,Population Hoechst High Intensity Objects (%),[2],1% and 7%
same,Population Membrane Permeable-Phenotype (%),[2],23% and 16%
same,Population Mitochondria Different-Phenotype (%),[2],0%
same,Population Mitotic Cells (%),[2],55% and 64%
same,Population Normal (%),[2],98% and 92%
same,Population Pyknosed Nuclei (%),[2],50% and 45%
same,Population Tubulin-Different-Phenotype (%),[2],55% and 51%
same,Total Cell Count,[2],227 and 323
same,Population Apoptotic (%),[3],41% and 67%
same,Population Fragmented Nuclei (%),[3],14% and 21%
same,Population Healthy Nuclei (%),[3],56%
same,Population Hoechst High Intensity Objects (%),[3],0%
same,Population Membrane Permeable-Phenotype (%),[3],25% and 13%
same,Population Mitochondria Different-Phenotype (%),[3],0%
same,Population Mitotic Cells (%),[3],58% and 32%
same,Population Normal (%),[3],100% and 99%
same,Population Pyknosed Nuclei (%),[3],28% and 21%
same,Population Tubulin-Different-Phenotype (%),[3],29% and 15%
same,Total Cell Count,[3],179 and 248
same,Population Apoptotic (%),[4],45% and 65%
same,Population Fragmented Nuclei (%),[4],27% and 23%
same,Population Healthy Nuclei (%),[4],34% and 36%
same,Population Hoechst High Intensity Objects (%),[4],7% and 4%
same,Population Membrane Permeable-Phenotype (%),[4],31% and 34%
same,Population Mitochondria Different-Phenotype (%),[4],5% and 4%
same,Population Mitotic Cells (%),[4],54% and 34%
same,Population Normal (%),[4],92% and 95%
same,Population Pyknosed Nuclei (%),[4],38% and 39%
same,Population Tubulin-Different-Phenotype (%),[4],37% and 59%
same,Total Cell Count,[4],304 and 248
same,Population Apoptotic (%),[5],61% and 86%
same,Population Fragmented Nuclei (%),[5],22% and 24%
same,Population Healthy Nuclei (%),[5],64% and 66%
same,Population Hoechst High Intensity Objects (%),[5],0%
same,Population Membrane Permeable-Phenotype (%),[5],36% and 19%
same,Population Mitochondria Different-Phenotype (%),[5],0%
same,Population Mitotic Cells (%),[5],38% and 13%
same,Population Normal (%),[5],100%
same,Population Pyknosed Nuclei (%),[5],12% and 9%
same,Population Tubulin-Different-Phenotype (%),[5],39% and 19%
same,Total Cell Count,[5],171 and 237
same,Population Apoptotic (%),[6],42% and 24%
same,Population Fragmented Nuclei (%),[6],19% and 28%
same,Population Healthy Nuclei (%),[6],57% and 51%
same,Population Hoechst High Intensity Objects (%),[6],9% and 11%
same,Population Membrane Permeable-Phenotype (%),[6],40% and 39%
same,Population Mitochondria Different-Phenotype (%),[6],2% and 1%
same,Population Mitotic Cells (%),[6],57% and 75%
same,Population Normal (%),[6],90% and 88%
same,Population Pyknosed Nuclei (%),[6],23% and 20%
same,Population Tubulin-Different-Phenotype (%),[6],33% and 29%
same,Total Cell Count,[6],268 and 338

# From ChEMBL document CHEMBL5303300, “EUbOPEN Chemogenomics Library - Multiplex” (2023)
